Laboratory results taken from paper PMC3361693 (Chemistry & biology, 2012).
In brackets after ≈: the same amount, converted by molar mass. Read-outs that look alike come from different tables or passages of the source.

What was measured:
[1] = tested on: NO production by LPS-stimulated RAW264.7 murine macrophages; assay: Inhibition of NO production by LPS-stimulated murine macrophages; assay type: cell-based; conditions: Mus musculus
V. harveyi BB120 [2] = assay: microbe, parasite or virus in culture; assay type: cell-based, Vibrio harveyi
E. coli JB525 [3] = assay: QS inhibition: GFP production in E. coli JB525; assay type: cell-based, Escherichia coli
[4] = Cytotoxicity / cell survival in Raw264.7 cells; conditions: mouse
TNF-α = assay: qRT-PCR transcript level in LPS-stimulated RAW 264.7 cells: TNF-α; assay type: cell-based, murine; conditions: after 6 h of treatment
In short: (§1)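 Murine RAW264.7 macrophages were LPS-stimulated and treated with the test compound for 6 h, alongside untreated LPS-stimulated cells. RNA was isolated and reverse-transcribed to cDNA. Transcripts of TNF-α, IL-1β, IL-6 and iNOS were quantified by qRT-PCR and expressed as fold change versus untreated cells. Three replicates were run, reported as mean ± standard deviation, with Student's t-test (p < 0.05).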

IL-1β = assay: qRT-PCR transcript level in LPS-stimulated RAW 264.7 cells: IL-1β; assay type: cell-based, murine; conditions: after 6 h of treatment
In short: as §1

IL-6 = assay: qRT-PCR transcript level in LPS-stimulated RAW 264.7 cells: IL-6; assay type: cell-based, murine; conditions: after 6 h of treatment
In short: as §1

iNOS = assay: qRT-PCR transcript level in LPS-stimulated RAW 264.7 cells: iNOS; assay type: cell-based, murine; conditions: after 6 h of treatment
In short: as §1

V. harveyi BB120 [5] = assay: Growth inhibitory; assay type: cell-based, Vibrio harveyi
E. coli JB525 [6] = assay: Growth inhibitory; assay type: cell-based, Escherichia coli
Raw264.7 cells = assay: Cytotoxicity / cell survival in Raw264.7 cells; conditions: for IC50: read-out: Cytotoxicity in Raw264.7 cells (IC50), Raw264.7 cells
[7] = RAW264.7, read-out: NO inhibition (IC50), dash with footnote b
[8] = Vibrio harveyi, read-out: QS inhibition (IC50) V. harveyi, dash with footnote d
[9] = Escherichia coli, read-out: QS inhibition (IC50) E. coli, dash with footnote d
[10] = read-out: QS inhibition (IC50) V. harveyi, inhibition of bioluminescence, V. harveyi BB120
[11] = read-out: QS inhibition (IC50) E. coli, inhibition of GFP production, E. coli JB525, OHHL autoinducer
[12] = RAW264.7, read-out: NO inhibition (IC50 ± SD)
[13] = Vibrio harveyi, read-out: QS inhibition (IC50) V. harveyi
[14] = Escherichia coli, read-out: QS inhibition (IC50) E. coli

SMILES: O=C1OCCC1O (racemic) [Compound 6, (R/S)-2-hydroxy-γ-butyrolactone]
- IC50 [1, 7]: > 30 µg/mL
- IC50 (V. harveyi BB120 [2]; [8]): > 125 µg/mL
- IC50 (E. coli JB525 [3]; [9]): > 125 µg/mL
- IC50 [4]: > 98 µM

SMILES: O=C(/C=C/CCl)O[C@@H]1COC(=O)C1 [Compound 1, Honaucin A]
- IC50 (V. harveyi BB120 [2]; [10]): 5.6 µM
- IC50 (E. coli JB525 [3]; [11]): 38.5 µM
- reduction in transcripts of TNF-α (TNF-α): −9.3 fold
- reduction in transcripts of IL-1β (IL-1β): −154.6 fold
- reduction in transcripts of IL-6 (IL-6): −19.0 fold
- reduction in transcripts of iNOS (iNOS): −11.8 fold
- growth inhibitory effects: none observed up to concentration (V. harveyi BB120 [5]): > 610 µM
- growth inhibitory effects: none observed up to concentration (E. coli JB525 [6]): > 610 µM
- therapeutic window between NO inhibitory effect and cytotoxicity (Raw264.7 cells; RAW264.7 cells, cytotoxicity IC50 vs NO inhibition IC50): greater than ten-fold
- IC50 (Raw264.7 cells): > 49 µM

SMILES: O=C(O)/C=C/CCl [Compound 7, 4-chlorocrotonic acid]
- IC50 [1, 12]: 28 ± 4.3 µM
- IC50 (V. harveyi BB120 [2]; [13]): 72.5 µM
- IC50 (E. coli JB525 [3]; [14]): 152 µM
- IC50 ([4]; RAW264.7 macrophage cells): 80 µM

SMILES: O=C(/C=C/CCl)O[C@H]1COC(=O)C1 [Compound 17, epi-honaucin A]
- IC50 (V. harveyi BB120 [2]; [10]): 22.1 µM
- IC50 (E. coli JB525 [3]; [11]): 260 µM
- IC50 (Raw264.7 cells): > 49 µM

SMILES: O=C(O)/C=C/CF [Compound 13, 4-fluorocrotonic acid]
- IC50 [1, 12]: 11.6 ± 4.3 µM
- IC50 (V. harveyi BB120 [2]; [13]): 167 µM
- IC50 (E. coli JB525 [3]; [14]): > 304 µM
- IC50 [4]: > 288 µM

SMILES: O=C1C[C@@H](O)CO1 [Compound 5, (R)-3-hydroxy-γ-butyrolactone]
- IC50 (V. harveyi BB120 [2]; [8]): > 125 µg/mL
- IC50 (E. coli JB525 [3]; [9]): > 125 µg/mL
- IC50 [4]: > 98 µM

SMILES: COC(=O)C[C@H](O)COC(=O)/C=C/CCl [Compound 3, Honaucin C]
- IC50 (V. harveyi BB120 [2]; [10]): 14.6 µM
- IC50 (E. coli JB525 [3]; [11]): 576 µM
- growth inhibitory effects: none observed up to concentration (V. harveyi BB120 [5]): > 483 µM
- growth inhibitory effects: none observed up to concentration (E. coli JB525 [6]): > 483 µM
- IC50 (Raw264.7 cells): 30 µM

SMILES: O=C1C[C@H](O)CO1 [Compound 4, (S)-3-hydroxy-γ-butyrolactone]
- IC50 (V. harveyi BB120 [2]; [8]): > 125 µg/mL
- IC50 (E. coli JB525 [3]; [9]): > 125 µg/mL
- IC50 [4]: > 98 µM

SMILES: C/C=C/C(=O)O [Compound 9, crotonic acid]
- IC50 [1, 7]: > 30 µg/mL
- IC50 [1, 12]: > 116 µM
- IC50 (V. harveyi BB120 [2]; [8]): > 125 µg/mL
- IC50 (E. coli JB525 [3]; [9]): > 125 µg/mL
- IC50 ([4]; RAW264.7 macrophage cells): > 116 µM

SMILES: O=C(O)/C=C/CI [Compound 15, 4-iodocrotonic acid]
- IC50 [1, 12]: 1.2 ± 0.2 µM
- IC50 (V. harveyi BB120 [2]; [13]): 1.2 µM
- growth inhibitory effects: none observed up to concentration (V. harveyi BB120 [5]): > 32 µM
- MIC (antibiotic effect) (E. coli JB525 [6]): 18 µM (≈ 3.82 µg/mL)
- IC50 ([4]; RAW264.7 macrophage cells): 10 µM

SMILES: O=C(O)/C=C/CBr [Compound 14, 4-bromocrotonic acid]
- IC50 [1, 12]: 3.5 ± 0.5 µM
- IC50 (V. harveyi BB120 [2]; [13]): 10.5 µM
- MIC (antibiotic effect) (E. coli JB525 [6]): 188 µM (≈ 31 µg/mL)
- IC50 ([4]; RAW264.7 macrophage cells): 35 µM

SMILES: CCOC(=O)C[C@H](O)COC(=O)/C=C/CCl [Compound 2, Honaucin B]
- IC50 (V. harveyi BB120 [2]; [10]): 17.6 µM
- IC50 (E. coli JB525 [3]; [11]): 908 µM
- growth inhibitory effects: none observed up to concentration (V. harveyi BB120 [5]): > 458 µM
- growth inhibitory effects: none observed up to concentration (E. coli JB525 [6]): > 458 µM
- IC50 (Raw264.7 cells): 16 µM
